Bioassay records: PubChem BioAssay, Broad Institute
Shown are actives, neighbours in structure and some others; about 2.4% of the full set was active somewhere.
rRNA inh HTS = reduced GFP signal of wild-type E. coli, primary screen, bacterial rRNA inhibitor project, GFP/RFP fluorescence, OD600, single point; E. coli WT GFP vs humanized-ribosome RFP mutants, 24 h; active compounds read low; DMSO median 0, no signal -100; GFP signal change (wild-type ribosome), % (no concentration beside the values); hit rate 1.6% among 350,000; AID 720706, 2013;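 active means significant combined selectivity score with lowered wild-type GFP, culture density cut under 30%, mutant RFP and density less affected; inactive means any of these conditions unmet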
E-sel inducer = E-selectin induction in HUVECs, primary screen, imaging, HUVEC, immunofluorescence imaging, single point; P16581; normalized: neutral wells 0, TNF-alpha wells 100; activation, % at 7.58 µM; hit rate 0.37% among 260,000; AID 686992, 2013;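 active means mean E-selectin-positive cell signal at least 10% of the positive control, reached in at least 60% of replicates, without over 20% cell loss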
Target sequence (P16581 whole entry, looked up): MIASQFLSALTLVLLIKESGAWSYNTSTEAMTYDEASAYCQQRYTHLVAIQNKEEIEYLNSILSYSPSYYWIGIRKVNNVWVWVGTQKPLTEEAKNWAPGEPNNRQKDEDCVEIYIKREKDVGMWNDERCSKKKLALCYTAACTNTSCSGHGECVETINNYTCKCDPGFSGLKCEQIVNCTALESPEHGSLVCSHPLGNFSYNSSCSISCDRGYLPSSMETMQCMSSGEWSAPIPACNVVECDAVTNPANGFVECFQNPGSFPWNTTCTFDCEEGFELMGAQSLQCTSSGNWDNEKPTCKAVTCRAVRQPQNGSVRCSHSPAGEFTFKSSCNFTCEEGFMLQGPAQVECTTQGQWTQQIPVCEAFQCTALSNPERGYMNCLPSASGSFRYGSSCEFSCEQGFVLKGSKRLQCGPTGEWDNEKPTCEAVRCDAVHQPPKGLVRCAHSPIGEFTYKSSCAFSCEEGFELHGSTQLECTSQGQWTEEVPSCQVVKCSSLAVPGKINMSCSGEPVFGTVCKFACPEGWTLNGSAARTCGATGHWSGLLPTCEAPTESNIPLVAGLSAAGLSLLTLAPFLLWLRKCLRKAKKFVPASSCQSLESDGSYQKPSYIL
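Assay system: HUVEC primary endothelial cells. Input: 3,000 HUVEC seeded per well. Doses: one compound dose added by pin transfer. Read-out basis: % PE-positive cells. Benchmarks: TNF-alpha high, DMSO low. Detection: immunofluorescence imaging. Buffer or medium: EGM-2, gelatin.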
LGR2 inh = inhibitors of bursicon-induced LGR2 CRE-luciferase signal, primary screen, cell-based, HEK293, CRE-luciferase reporter, bursicon stimulation; Drosophila bursicon receptor LGR2 (rickets); bursicon-stimulated, 4 h; inhibition, % at 9.99 µM; hit rate 0.35% among 380,000; AID 720647, 2013;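 active means drop in luminescence signal, shown as inhibition above about 50% in the replicate tests, limit read from the data, passing the limit was not always enough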;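 further: agonist challenge used bursicon conditioned medium at about half maximal strength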
EWS-Fli block = EWS/Fli-driven NR0B1 reporter inhibitors, primary screen, A673 cells, NR0B1 luciferase, luminescence, MLPCN library | viability-normalised | inhibition, % at 12.6 µM | hit rate 0.67% among 350,000 | AID 651661, 2012;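 active means mean inhibition of at least 50% after viability correction, with every replicate also passing that limit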;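 further: firefly luciferase signal divided by Alamar Blue viability fluorescence both relative to DMSO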
Numbers stand for hits.

Screening CCCCCCCNC(=O)c1ccc(N2CCC3(CC2)OCCO3)c([N+](=O)[O-])c1 returned rRNA inh HTS -26, E-sel inducer inactive, LGR2 inh inactive and EWS-Fli block inactive.
Brc1cnc2nc(SCc3nc4ccccc4[nH]3)[nH]c2c1 was read as rRNA inh HTS inactive, E-sel inducer 52.8, LGR2 inh inactive and EWS-Fli block inactive.
For Cc1ccc(/C=N/N2CCN(Cc3ccc(C)cc3)CC2)cc1 the results were rRNA inh HTS inactive, LGR2 inh inactive and EWS-Fli block inactive.
For Fc1ccc(NC(=S)N2CCN(c3ccccn3)CC2)cc1Cl the results were rRNA inh HTS -22, E-sel inducer inactive, LGR2 inh inactive and EWS-Fli block inactive.
`C[C@@H]1CN([C@H](C)CO)C(=O)Cc2cc(NC(=O)Nc3ccc(C(F)(F)F)cc3)ccc2O[C@@H]1CN(C)Cc1ccc(C(=O)Nc2ccccc2N)cc1` gave rRNA inh HTS inactive, E-sel inducer inactive, LGR2 inh inactive and EWS-Fli block inactive.
For COCC(=O)Nc1ccc2c(c1)OC[C@@H](C)N(CC1CC1)C[C@@H](C)[C@H](OC)CN(C)C2=O the results were rRNA inh HTS inactive, E-sel inducer inactive, LGR2 inh inactive and EWS-Fli block inactive.
`CC(=O)Oc1ccc(C2=Cc3ccc(OC(C)=O)cc3OC2C)cc1` (stereo unspecified) gave rRNA inh HTS inactive, E-sel inducer 118.3, LGR2 inh inactive and EWS-Fli block inactive.
For Cc1ccc(CC2C(=O)N(c3ccccc3)C(=O)C2C)cc1 (stereo unspecified) the results were rRNA inh HTS inactive, LGR2 inh inactive and EWS-Fli block inactive.
For COc1cc2nc(Nc3ccc(C)c(C)c3)nc(N)c2cc1OC the results were rRNA inh HTS -38, E-sel inducer inactive, LGR2 inh inactive and EWS-Fli block inactive.
`CO[C@H]1CN(C)C(=O)c2ccc(NS(=O)(=O)c3ccc(Cl)cc3)cc2OC[C@@H](C)NC[C@@H]1C` gave rRNA inh HTS inactive, E-sel inducer inactive, LGR2 inh inactive and EWS-Fli block inactive.
For C[C@H](CO)N1C[C@H](C)[C@H](CN(C)Cc2ccc(C(F)(F)F)cc2)OCCCC[C@H](C)Oc2ccc(NC(=O)Nc3ccccc3)cc2C1=O the results were rRNA inh HTS inactive, E-sel inducer inactive, LGR2 inh inactive and EWS-Fli block inactive.
`O=c1[nH]c2ccccc2cc1CN(Cc1cccnc1)S(=O)(=O)c1ccc([N+](=O)[O-])cc1` gave rRNA inh HTS -21 and LGR2 inh inactive.
For O=C(N/N=C/c1ccncc1)c1ccccn1 the results were rRNA inh HTS inactive, E-sel inducer inactive, LGR2 inh inactive and EWS-Fli block inactive.
Screening COc1ccccc1NC(=O)N[C@H]1CC[C@H](CCNC(=O)c2ccc3c(c2)OCO3)O[C@H]1CO returned rRNA inh HTS inactive, E-sel inducer inactive, LGR2 inh inactive and EWS-Fli block inactive.
CCCCNc1ccc2c(c1)OC[C@@H](Cc1ccccc1)NS2(=O)=O was read as rRNA inh HTS -28, E-sel inducer inactive, LGR2 inh inactive and EWS-Fli block inactive.
For COc1ccccc1CNc1ncc(-c2ccc(F)cc2)n1C the results were rRNA inh HTS inactive, LGR2 inh inactive and EWS-Fli block inactive.
For O=C(Nc1ccc(C(=O)N2CCCC2)cc1)C1CCCC1 the results were rRNA inh HTS inactive, E-sel inducer inactive, LGR2 inh inactive and EWS-Fli block inactive.
`COCC(=O)N1CC2(CCN(S(C)(=O)=O)CC2)c2c(n(C)c3cc(OC)ccc23)[C@H]1CO` gave rRNA inh HTS inactive, E-sel inducer inactive, LGR2 inh inactive and EWS-Fli block inactive.
CCN(CC)CCN(C(=O)c1ccc(S(=O)(=O)N2CCCC2)cc1)c1nc2cc(C)cc(C)c2s1 was read as rRNA inh HTS inactive, E-sel inducer inactive and LGR2 inh inactive.
Cc1cc(-c2ccc(N3CCOCC3)cc2)nc2ccccc12 was read as E-sel inducer inactive, LGR2 inh inactive and EWS-Fli block inactive.
For C[C@@H]1CN([C@H](C)CO)C(=O)c2cc(NC(=O)Nc3ccc(F)cc3)ccc2O[C@@H]1CN(C)Cc1ccc(-c2ccccc2)cc1 the results were rRNA inh HTS inactive, E-sel inducer inactive, LGR2 inh inactive and EWS-Fli block 64.
Screening Cc1ccc(NC2=C(Cl)C(=O)OC2OC(=O)c2ccccc2)c(C)c1 (stereo unspecified) returned rRNA inh HTS -41.1, LGR2 inh inactive and EWS-Fli block inactive.
For Cn1c2ccccc2c2cc([N+](=O)[O-])ccc21 the results were rRNA inh HTS inactive, E-sel inducer inactive, LGR2 inh inactive and EWS-Fli block inactive.
For C[C@H](CO)N1C[C@H](C)[C@@H](CN(C)CC2CCCCC2)Oc2c(NC(=O)Cc3cn(C)c4ccccc34)cccc2C1=O the results were rRNA inh HTS inactive.
`O=C(COC(=O)c1ccc[nH]c1=O)Nc1ccc(S(=O)(=O)N2CCCC2)cc1` gave rRNA inh HTS inactive, E-sel inducer inactive, LGR2 inh inactive and EWS-Fli block inactive.
O=C(N/N=C/C(Cl)=C/c1ccccc1)c1ccccn1 was read as rRNA inh HTS -15, E-sel inducer inactive, LGR2 inh inactive and EWS-Fli block inactive.
For CC(=O)c1cccc(NC(=O)COC(=O)C2CCCN2C(=O)c2cccs2)c1 (stereo unspecified) the results were rRNA inh HTS -18, E-sel inducer inactive, LGR2 inh inactive and EWS-Fli block inactive.
`C[C@H]1CN([C@@H](C)CO)C(=O)c2cc(NS(=O)(=O)c3ccc(Cl)cc3)ccc2O[C@H]1CN(C)S(=O)(=O)c1ccccc1` gave rRNA inh HTS inactive, E-sel inducer inactive, LGR2 inh inactive and EWS-Fli block inactive.
For O=C(c1cnccn1)N1CC(=O)N2[C@@H](CO)[C@H](c3ccc(C#CC4CCCC4)cc3)[C@@H]2C1 the results were rRNA inh HTS inactive, E-sel inducer inactive, LGR2 inh inactive and EWS-Fli block inactive.
Screening O=C(C[C@@H]1C/C=C\C[C@@H](Cc2ccc(F)cc2)C(=O)OC[C@H]2CCCN2C1=O)N[C@H](CO)Cc1ccccc1 returned rRNA inh HTS -18.2, E-sel inducer inactive, LGR2 inh inactive and EWS-Fli block inactive.
`COc1cccc(OC)c1C(=O)Nc1ccc2c(c1)Cc1ccccc1-2` gave rRNA inh HTS -23, LGR2 inh inactive and EWS-Fli block inactive.
Screening O=C(O)c1cccc(NN=C2c3ccccc3-c3ccccc32)c1 returned rRNA inh HTS -53, LGR2 inh inactive and EWS-Fli block inactive.
`O=C(O)c1ccccc1C(=O)N1CCc2c([nH]c3ccccc23)C1C(F)(F)F` (stereo unspecified) gave rRNA inh HTS -30, E-sel inducer inactive, LGR2 inh inactive and EWS-Fli block inactive.
For N#C/C(=N\Nc1ccc(S(=O)(=O)N2CCCCC2)cc1)C(N)=S the results were rRNA inh HTS -32, LGR2 inh inactive and EWS-Fli block inactive.
Screening COc1ccc(CCNC(=O)c2nc(-c3cccs3)no2)cc1OC returned rRNA inh HTS -22.3, LGR2 inh inactive and EWS-Fli block inactive.
